# System: not listed separately
# Assay: Elimination half life in Sprague-Dawley rat at 2 m/kg, iv
# Type: ADME, organism-based
# Conditions: in vivo, read-out: beta t1/2
row,half-life [min],SMILES
1,32,C[C@@H]1CN[C@@H](C2CC2)C(=O)N(C)[C@H](C)C(=O)N[C@H](Cc2ccccc2)C(=O)NCCCc2ccccc2O1
2,14,C[C@@H]1C(=O)N[C@H](Cc2ccc(F)cc2)C(=O)NCCCc2ccccc2OCCN[C@@H](C2CC2)C(=O)N1C
3,41,C[C@@H]1CN[C@@H](C2CC2)C(=O)N(C)[C@H](C)C(=O)N[C@H](Cc2ccc(Cl)cc2)C(=O)NCCCc2ccccc2O1
4,66,C[C@@H]1CN[C@@H](C2CC2)C(=O)N(C)[C@H](C)C(=O)N[C@H](Cc2ccc(F)cc2)C(=O)NCCCc2ccc(F)cc2O1
5,44,CC[C@H](C)[C@@H]1NC[C@@H](C)Oc2ccccc2CCCNC(=O)[C@@H](Cc2ccc(F)cc2)NC(=O)[C@@H](C)N(C)C1=O
6,29,CCC[C@@H]1NC[C@@H](C)Oc2ccccc2CCCNC(=O)[C@@H](Cc2ccc(F)cc2)NC(=O)[C@@H](C)N(C)C1=O
7,34,CC(C)[C@@H]1NC[C@@H](C)Oc2ccccc2CCCNC(=O)[C@@H](Cc2ccc(F)cc2)NC(=O)[C@@H](C)N(C)C1=O
8,59,C[C@@H]1C(=O)N[C@H](Cc2ccc(F)cc2)C(=O)NCCCc2cccc3c2O[C@H](CC3)CN[C@@H](C2CC2)C(=O)N1C
9,74,C[C@@H]1CN[C@@H](C2CCCCC2)C(=O)N(C)[C@H](C)C(=O)N[C@H](Cc2ccc(F)cc2)C(=O)NCCCc2ccccc2O1

# System: not listed separately
# Assay: Dissociation constant, pKa of the compound
# Type: physicochemical
# Conditions: not given
row,pKa,SMILES
1,6.72,C[C@@H]1C(=O)N[C@H](Cc2ccccc2)C(=O)NCCCc2ccccc2OCCN[C@@H](C2CC2)C(=O)N1C

# System: not listed separately
# Assay: Clearance in Sprague-Dawley rat at 2 m/kg, iv
# Type: ADME, organism-based
# Conditions: in vivo
row,clearance [mL/min/kg],SMILES
1,25,C[C@@H]1CN[C@@H](C2CC2)C(=O)N(C)[C@H](C)C(=O)N[C@H](Cc2ccccc2)C(=O)NCCCc2ccccc2O1
2,72,C[C@@H]1C(=O)N[C@H](Cc2ccc(F)cc2)C(=O)NCCCc2ccccc2OCCN[C@@H](C2CC2)C(=O)N1C
3,24,C[C@@H]1CN[C@@H](C2CC2)C(=O)N(C)[C@H](C)C(=O)N[C@H](Cc2ccc(Cl)cc2)C(=O)NCCCc2ccccc2O1
4,9,C[C@@H]1CN[C@@H](C2CC2)C(=O)N(C)[C@H](C)C(=O)N[C@H](Cc2ccc(F)cc2)C(=O)NCCCc2ccc(F)cc2O1
5,40,CC[C@H](C)[C@@H]1NC[C@@H](C)Oc2ccccc2CCCNC(=O)[C@@H](Cc2ccc(F)cc2)NC(=O)[C@@H](C)N(C)C1=O
6,41,CCC[C@@H]1NC[C@@H](C)Oc2ccccc2CCCNC(=O)[C@@H](Cc2ccc(F)cc2)NC(=O)[C@@H](C)N(C)C1=O
7,40,CC(C)[C@@H]1NC[C@@H](C)Oc2ccccc2CCCNC(=O)[C@@H](Cc2ccc(F)cc2)NC(=O)[C@@H](C)N(C)C1=O
8,13,C[C@@H]1C(=O)N[C@H](Cc2ccc(F)cc2)C(=O)NCCCc2cccc3c2O[C@H](CC3)CN[C@@H](C2CC2)C(=O)N1C
9,43,C[C@@H]1CN[C@@H](C2CCCCC2)C(=O)N(C)[C@H](C)C(=O)N[C@H](Cc2ccc(F)cc2)C(=O)NCCCc2ccccc2O1

# System: not listed separately
# Assay: Cmax in Sprague-Dawley rat at 8 mg/kg, po
# Type: ADME, organism-based
# Parameters: dose 8 mg/kg, route oral
# Conditions: in vivo
# Method in brief: (§1)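 Male Sprague−Dawley rats (250 ± 20 g), 3 per compound in a single experiment, gavage 8 mg/kg in physiological saline. Blood taken at 12 time points over 6 h into K3EDTA tubes. Plasma stored at −20 °C, assayed by LC-MS/MS, noncompartmental analysis.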
row,Cmax [nM],SMILES
1,670,C[C@@H]1CN[C@@H](C2CC2)C(=O)N(C)[C@H](C)C(=O)N[C@H](Cc2ccc(Cl)cc2)C(=O)NCCCc2ccccc2O1
2,750,C[C@@H]1CN[C@@H](C2CC2)C(=O)N(C)[C@H](C)C(=O)N[C@H](Cc2ccc(F)cc2)C(=O)NCCCc2ccc(F)cc2O1

# Target: T1, Growth hormone secretagogue receptor type 1 (Homo sapiens, UniProt Q92847)
# T1 sequence (Q92847 whole entry): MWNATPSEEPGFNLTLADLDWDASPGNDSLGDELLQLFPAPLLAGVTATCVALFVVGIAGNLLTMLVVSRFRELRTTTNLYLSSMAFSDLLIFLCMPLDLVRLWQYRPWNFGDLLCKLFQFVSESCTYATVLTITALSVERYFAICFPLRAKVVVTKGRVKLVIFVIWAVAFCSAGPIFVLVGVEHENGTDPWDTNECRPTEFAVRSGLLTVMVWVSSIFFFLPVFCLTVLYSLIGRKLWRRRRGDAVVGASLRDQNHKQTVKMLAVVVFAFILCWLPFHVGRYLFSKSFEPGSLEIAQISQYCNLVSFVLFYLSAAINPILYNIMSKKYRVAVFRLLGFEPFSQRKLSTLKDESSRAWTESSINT
# Assay: Agonist activity at human GRLN receptor expressed in HEK293 cells assessed as calcium binding by Ca2+ bioluminescence aequorin assay
# Type: functional, cell-based
# Conditions: not given
# Method in brief: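 HEK-293 cells expressing human GRLN. Ca2+ bioluminescence read out by aequorin. Duplicate samples, maximum tolerated interassay variability ±10%. Full agonism defined as maximal response >70% of that of octanoylated human ghrelin.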
row,EC50 [nM],SMILES
1,23,C[C@@H]1C(=O)N[C@H](Cc2ccccc2)C(=O)NCCCc2ccccc2OCCN[C@@H](C2CC2)C(=O)N1C
2,18,C[C@@H]1CN[C@@H](C2CC2)C(=O)N(C)[C@H](C)C(=O)N[C@H](Cc2ccc(Cl)cc2)C(=O)NCCCc2ccccc2O1
3,85,C[C@@H]1C(=O)N[C@H](Cc2ccc(F)cc2)C(=O)NCCCc2cccc3c2O[C@H](CC3)CN[C@@H](C2CC2)C(=O)N1C
4,49,C[C@@H]1CN[C@@H](C2CCCCC2)C(=O)N(C)[C@H](C)C(=O)N[C@H](Cc2ccc(F)cc2)C(=O)NCCCc2ccccc2O1

# System: not listed separately
# Assay: AUC (0 to infinity) in Sprague-Dawley rat at 8 mg/kg, po
# Type: ADME, organism-based
# Parameters: time infinity, dose 8 mg/kg, route oral
# Conditions: plasma
# Method in brief: as §1
row,AUC(0-inf) [µM·h],SMILES
1,1.23,C[C@@H]1CN[C@@H](C2CC2)C(=O)N(C)[C@H](C)C(=O)N[C@H](Cc2ccc(Cl)cc2)C(=O)NCCCc2ccccc2O1
2,2.08,C[C@@H]1CN[C@@H](C2CC2)C(=O)N(C)[C@H](C)C(=O)N[C@H](Cc2ccc(F)cc2)C(=O)NCCCc2ccc(F)cc2O1

# System: not listed separately
# Assay: Oral bioavailability in Sprague-Dawley rat at 8 mg/kg
# Conditions: in vivo
row,bioavailability [%],SMILES
1,22,C[C@@H]1CN[C@@H](C2CC2)C(=O)N(C)[C@H](C)C(=O)N[C@H](Cc2ccc(Cl)cc2)C(=O)NCCCc2ccccc2O1
2,15,C[C@@H]1CN[C@@H](C2CC2)C(=O)N(C)[C@H](C)C(=O)N[C@H](Cc2ccc(F)cc2)C(=O)NCCCc2ccc(F)cc2O1

# System: Rattus norvegicus
# Assay: Induction of gastric emptying in overnight-fasted iv dosed Wistar rat measured after 15 mins by […] analysis
# Type: functional, organism-based, Stomach
# Conditions: not given
# Method in brief: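 Overnight-fasted male Wistar rats (200 ± 20 g), N = 5 per point. Compound given IV in 9% 2-hydroxypropyl-β-cyclodextrin together with an oral 2% methylcellulose meal containing 0.05% phenol red (2 mL). Sacrifice 15 min later; phenol red left in stomach read at 560 nm. […] Metoclopramide positive control at 10 mg/kg IV.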
row,EC50 [mg/kg],SMILES
1,0.84,C[C@@H]1CN[C@@H](C2CC2)C(=O)N(C)[C@H](C)C(=O)N[C@H](Cc2ccc(Cl)cc2)C(=O)NCCCc2ccccc2O1
2,1.38,C[C@@H]1CN[C@@H](C2CC2)C(=O)N(C)[C@H](C)C(=O)N[C@H](Cc2ccc(F)cc2)C(=O)NCCCc2ccc(F)cc2O1

# Target: T1, Growth hormone secretagogue receptor type 1
# Assay: Displacement of [125I-His9]-ghrelin from human GRLN receptor by radioligand binding assay
# Conditions: not given
# Method in brief: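 Competitive binding on isolated membranes expressing GRLN, with 125I-His-9 octanoylated ghrelin as radioligand.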
row,Ki [nM],SMILES
1,34,C[C@@H]1CN[C@@H](C2CC2)C(=O)N(C)[C@H](C)C(=O)N[C@H](Cc2ccccc2)C(=O)NCCCc2ccccc2O1
2,7.3,C[C@@H]1C(=O)N[C@H](Cc2ccc(F)cc2)C(=O)NCCCc2ccccc2OCCN[C@@H](C2CC2)C(=O)N1C
3,4.4,C[C@@H]1C(=O)N[C@H](Cc2ccccc2)C(=O)NCCCc2ccccc2OCCN[C@@H](C2CC2)C(=O)N1C
4,15,C[C@@H]1CN[C@@H](C2CC2)C(=O)N(C)[C@H](C)C(=O)N[C@H](Cc2ccc(Cl)cc2)C(=O)NCCCc2ccccc2O1
5,61,C[C@@H]1CN[C@@H](C2CC2)C(=O)N(C)[C@H](C)C(=O)N[C@H](Cc2ccc(F)cc2)C(=O)NCCCc2ccc(F)cc2O1
6,32,CC[C@H](C)[C@@H]1NC[C@@H](C)Oc2ccccc2CCCNC(=O)[C@@H](Cc2ccc(F)cc2)NC(=O)[C@@H](C)N(C)C1=O
7,34,CCC[C@@H]1NC[C@@H](C)Oc2ccccc2CCCNC(=O)[C@@H](Cc2ccc(F)cc2)NC(=O)[C@@H](C)N(C)C1=O
8,104,CC(C)[C@@H]1NC[C@@H](C)Oc2ccccc2CCCNC(=O)[C@@H](Cc2ccc(F)cc2)NC(=O)[C@@H](C)N(C)C1=O
9,0.9,C[C@@H]1C(=O)N[C@H](Cc2ccc(F)cc2)C(=O)NCCCc2cccc3c2O[C@H](CC3)CN[C@@H](C2CC2)C(=O)N1C
10,0.38,C[C@@H]1CN[C@@H](C2CCCCC2)C(=O)N(C)[C@H](C)C(=O)N[C@H](Cc2ccc(F)cc2)C(=O)NCCCc2ccccc2O1

# System: not listed separately
# Assay: Volume of distribution at steady state in Sprague-Dawley rat at 2 m/kg, iv
# Type: ADME, organism-based
# Conditions: in vivo, read-out: Vdss
row,Vd [L/kg],SMILES
1,1.3,C[C@@H]1CN[C@@H](C2CC2)C(=O)N(C)[C@H](C)C(=O)N[C@H](Cc2ccccc2)C(=O)NCCCc2ccccc2O1
2,1.4,C[C@@H]1C(=O)N[C@H](Cc2ccc(F)cc2)C(=O)NCCCc2ccccc2OCCN[C@@H](C2CC2)C(=O)N1C
3,1.4,C[C@@H]1CN[C@@H](C2CC2)C(=O)N(C)[C@H](C)C(=O)N[C@H](Cc2ccc(Cl)cc2)C(=O)NCCCc2ccccc2O1
4,0.9,C[C@@H]1CN[C@@H](C2CC2)C(=O)N(C)[C@H](C)C(=O)N[C@H](Cc2ccc(F)cc2)C(=O)NCCCc2ccc(F)cc2O1
5,2.5,CC[C@H](C)[C@@H]1NC[C@@H](C)Oc2ccccc2CCCNC(=O)[C@@H](Cc2ccc(F)cc2)NC(=O)[C@@H](C)N(C)C1=O
6,1.7,CCC[C@@H]1NC[C@@H](C)Oc2ccccc2CCCNC(=O)[C@@H](Cc2ccc(F)cc2)NC(=O)[C@@H](C)N(C)C1=O
7,2,CC(C)[C@@H]1NC[C@@H](C)Oc2ccccc2CCCNC(=O)[C@@H](Cc2ccc(F)cc2)NC(=O)[C@@H](C)N(C)C1=O
8,1.1,C[C@@H]1C(=O)N[C@H](Cc2ccc(F)cc2)C(=O)NCCCc2cccc3c2O[C@H](CC3)CN[C@@H](C2CC2)C(=O)N1C
9,4.7,C[C@@H]1CN[C@@H](C2CCCCC2)C(=O)N(C)[C@H](C)C(=O)N[C@H](Cc2ccc(F)cc2)C(=O)NCCCc2ccccc2O1

# System: not listed separately
# Assay: Aqueous solubility of the compound
# Type: physicochemical
# Conditions: not given
row,solubility [µg/mL],SMILES
1,100,CC[C@H](C)[C@@H]1NC[C@@H](C)Oc2ccccc2CCCNC(=O)[C@@H](Cc2ccc(F)cc2)NC(=O)[C@@H](C)N(C)C1=O
2,100,CCC[C@@H]1NC[C@@H](C)Oc2ccccc2CCCNC(=O)[C@@H](Cc2ccc(F)cc2)NC(=O)[C@@H](C)N(C)C1=O
3,≤ 10,C[C@@H]1CN[C@@H](C2CCCCC2)C(=O)N(C)[C@H](C)C(=O)N[C@H](Cc2ccc(F)cc2)C(=O)NCCCc2ccccc2O1

# Reference: ChEMBL document CHEMBL1921692 (J Med Chem, 2011)
